Experimental data from paper PMC11621760 (Proceedings of the National Academy of Sciences of the …, 2024).

What was measured:
hAR = molecular target: T1, hAR (Homo sapiens, UniProt P10275); settings: radioligand binding
T1 sequence (P10275 669-920 limits assumed): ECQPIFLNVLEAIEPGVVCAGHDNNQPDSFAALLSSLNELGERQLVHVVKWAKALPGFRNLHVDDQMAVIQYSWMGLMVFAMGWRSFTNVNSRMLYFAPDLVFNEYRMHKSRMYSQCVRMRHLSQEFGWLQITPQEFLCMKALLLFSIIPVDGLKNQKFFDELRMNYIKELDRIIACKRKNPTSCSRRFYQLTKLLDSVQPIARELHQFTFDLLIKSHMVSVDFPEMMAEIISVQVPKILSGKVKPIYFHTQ

[1] = molecular target: T2, progesterone receptor (PR) (Homo sapiens, UniProt P06401); assay: Radioligand binding assay, progesterone receptor
T2 sequence (P06401 1-933): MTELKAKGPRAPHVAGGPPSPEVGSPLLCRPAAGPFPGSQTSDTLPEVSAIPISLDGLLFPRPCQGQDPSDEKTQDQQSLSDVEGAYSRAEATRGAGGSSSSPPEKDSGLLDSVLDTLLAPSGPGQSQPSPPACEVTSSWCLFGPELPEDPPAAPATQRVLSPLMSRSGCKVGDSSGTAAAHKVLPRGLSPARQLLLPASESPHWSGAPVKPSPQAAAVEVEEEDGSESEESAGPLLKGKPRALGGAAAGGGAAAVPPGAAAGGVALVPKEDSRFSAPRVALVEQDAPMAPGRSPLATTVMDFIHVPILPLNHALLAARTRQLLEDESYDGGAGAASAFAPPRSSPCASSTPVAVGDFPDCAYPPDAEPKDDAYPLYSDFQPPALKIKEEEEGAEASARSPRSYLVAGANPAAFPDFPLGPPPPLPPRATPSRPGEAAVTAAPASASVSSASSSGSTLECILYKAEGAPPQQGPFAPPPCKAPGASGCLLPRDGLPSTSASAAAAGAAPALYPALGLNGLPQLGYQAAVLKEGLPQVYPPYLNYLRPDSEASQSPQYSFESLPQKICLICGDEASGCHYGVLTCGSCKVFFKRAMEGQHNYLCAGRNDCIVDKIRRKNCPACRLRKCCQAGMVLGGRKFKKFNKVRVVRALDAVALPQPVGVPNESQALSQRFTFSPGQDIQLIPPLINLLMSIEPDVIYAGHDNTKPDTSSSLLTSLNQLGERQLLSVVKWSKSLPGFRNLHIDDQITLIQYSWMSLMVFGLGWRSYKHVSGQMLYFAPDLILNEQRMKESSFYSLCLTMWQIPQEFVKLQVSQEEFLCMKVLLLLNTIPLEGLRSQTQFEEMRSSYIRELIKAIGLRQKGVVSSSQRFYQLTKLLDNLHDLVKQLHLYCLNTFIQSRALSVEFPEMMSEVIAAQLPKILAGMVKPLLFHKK
Method in brief: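 Eurofins Panlabs radioligand binding with steroid hormone receptors and their respective ligands. Buffer: 50 mM Tris-HCl, 0.8 M NaCl, 10% glycerol, 2 mM dithiothreitol, 0.1% BSA, 2% EtOH, pH 7.4. Receptor-ligand incubation, then 15 min with hydroxyapatite slurry. Samples filtered, filters washed three times and counted for specifically bound ligand. Log concentration series gave Ki and IC50.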

AR [2] = molecular target: T3, AR (Homo sapiens, UniProt P10275); format: cell-based; settings: VCaP, CSS and 10 nM R1881
T3 sequence (P10275 1-920): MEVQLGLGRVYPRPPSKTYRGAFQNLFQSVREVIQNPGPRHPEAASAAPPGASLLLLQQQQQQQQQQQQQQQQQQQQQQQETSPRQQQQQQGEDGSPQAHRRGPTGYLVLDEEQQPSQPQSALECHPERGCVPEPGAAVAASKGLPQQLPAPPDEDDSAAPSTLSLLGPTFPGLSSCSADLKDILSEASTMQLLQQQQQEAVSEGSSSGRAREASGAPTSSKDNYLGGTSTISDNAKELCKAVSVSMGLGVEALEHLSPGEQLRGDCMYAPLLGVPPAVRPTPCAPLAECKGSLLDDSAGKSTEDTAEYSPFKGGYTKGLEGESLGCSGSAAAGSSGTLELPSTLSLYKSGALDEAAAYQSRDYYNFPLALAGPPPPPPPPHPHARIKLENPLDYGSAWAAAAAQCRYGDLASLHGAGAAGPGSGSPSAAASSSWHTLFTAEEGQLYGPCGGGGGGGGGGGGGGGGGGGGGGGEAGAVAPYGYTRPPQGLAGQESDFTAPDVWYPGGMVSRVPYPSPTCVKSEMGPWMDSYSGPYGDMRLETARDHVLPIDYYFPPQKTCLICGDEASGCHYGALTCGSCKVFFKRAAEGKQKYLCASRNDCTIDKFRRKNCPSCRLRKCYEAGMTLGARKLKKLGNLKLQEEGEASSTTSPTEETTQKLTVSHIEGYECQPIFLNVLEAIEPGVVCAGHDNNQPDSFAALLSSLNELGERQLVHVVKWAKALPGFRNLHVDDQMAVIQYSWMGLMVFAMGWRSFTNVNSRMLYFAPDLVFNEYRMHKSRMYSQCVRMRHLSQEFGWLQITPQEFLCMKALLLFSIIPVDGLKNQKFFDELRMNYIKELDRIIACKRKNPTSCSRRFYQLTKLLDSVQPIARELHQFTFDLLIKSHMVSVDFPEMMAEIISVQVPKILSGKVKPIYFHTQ

GFP-AR [3] = molecular target: T4, GFP-AR (Homo sapiens, UniProt P10275); format: cell-based; settings: murine 3108 cells expressing GFP-AR
T4 sequence (P10275 1-920): T3 sequence (P10275 1-920)

LNCaP-AR cells = assay: Cell growth; format: cell-based, human
22Rv1 cells = assay: Cell growth; format: cell-based, human
[4] = Solubility / precipitation in solvents; format: physicochemical
LAPC4 xenograft = LAPC4 xenograft growth in vivo; design: species or system mice; settings: 20 mg/kg via oral gavage, 42 days
[5] = Microsome metabolic assay; format: in vitro ADME; settings: in comparison to control compounds
[6] = Parallel Artificial Membrane Permeability Assay; format: in vitro ADME; settings: pH 6.5
[7] = tested on: H3K27ac and AR 3D chromatin contacts; assay: AQuA-HiChIP; format: cell-based, human; settings: 24 h at 20 µM, LNCaP-AR
Method in brief: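 LNCaP-AR cells grown in DMEM, 10% FBS, penicillin-streptomycin-glutamine, 37 °C, 5% CO2. MNase-based HiChIP for AR and H3K27ac with medium-salt washes and mouse chromatin spike-in for absolute quantification (AQuA). Paired-end sequencing to at least 200 million reads. Loops were filtered by distance, minimum AQuA-CPM and connection number, merged into clusters, and ranked by summed short- and long-range contacts.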

GFP-AR [8] = molecular target: T4, GFP-AR; assay: GFP-AR construct nuclear translocation in human cell lines; format: cell-based; settings: CSS
[9] = once peak concentration is reached; cited from earlier work
AR [10] = molecular target: T3, AR; assay: AR transcriptional assays of the triazole series; format: cell-based; settings: SI Fig. S1B/C

## CC1(C)C(=O)N(c2ccc(C#N)c(C(F)(F)F)c2)C(=S)N1Cc1ccc(-c2c[nH]nn2)cc1 [BG-15a]
hAR
  AR binding affinity (in words): strong AR binding affinity
[1]
  binding affinity to the PR (in words): nanomolar range binding affinity
AR [2]
  AR transcriptional activity (luciferase): dose-dependent decrease of AR activity
GFP-AR [3]
  AR translocation to the nucleus (nuclear to cytoplasmic ratio, dose response): induced nuclear translocation at doses 100 nM to 10 µM
LNCaP-AR cells
  growth inhibition compared to enzalutamide: more efficacious in inhibiting growth compared to enzalutamide
22Rv1 cells
  growth inhibition compared to enzalutamide: more efficacious in inhibiting growth compared to enzalutamide
[4]
  solubility (in words): limited
LAPC4 xenograft
  tumor growth: inhibition of tumor growth
[5]
  microsomal half-life (in words): notably high half-life
[6]
  drug recovery and cell permeability (PAMPA): performed similarly to each other and enzalutamide
[7]
  H3K27ac long-range contacts at AR loops: decreased long-range acetylation contacts at AR loops
GFP-AR [8]
  AR nuclear translocation (GFP-AR construct): consistently stimulated AR nuclear translocation

## CC(O)(CS(=O)(=O)c1ccc(F)cc1)C(=O)Nc1ccc(C#N)c(C(F)(F)F)c1 (stereo not drawn) [bicalutamide]
[7]
  H3K27ac long-range contacts at AR loops: decreased long-range acetylation contacts at AR loops

## CNC(=O)c1ccc(N2C(=S)N(c3ccc(C#N)c(C(F)(F)F)c3)C(=O)C2(C)C)cc1F [Enzalutamide, enzalutamide]
[9]
  half-life in patients: around 5 days

## Cn1cc(-c2ccc(CN3C(=S)N(c4ccc(C#N)c(C(F)(F)F)c4)C(=O)C3(C)C)cc2)nn1 [15b]
AR [10]
  anti-AR transcriptional activity (in words): dramatic loss in activity
